From ChEMBL document CHEMBL3526146, “In vitro and in vivo metabolism and pharmacokinetics of BMS-562086, a potent and orally bioavailable corticotropin-releasing factor-1 receptor antagonist” (Drug Metab Dispos, 2012)

Legend:
Liver microsome [1] = assay: Drug metabolism in beagle dog liver microsomes assessed as DPH-123554 metabolite level at 100 uM after 1 hr in presence of NADPH; assay type: ADME, Canis lupus familiaris
Method in brief: (§1)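 Mouse, rat, dog, monkey and human liver microsomes (1 mg/ml protein) were incubated with 100 µM compound in 100 mM phosphate buffer. Reactions were started with 1 mM NADPH and run 1 h at 37°C in duplicate. Controls lacked protein or NADPH, plus a 7-ethoxycoumarin (100 µM) positive control. Metabolites were identified by LC/MS/MS.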

[2] = Drug metabolism in beagle dog hepatocytes assessed as DPH-123554 metabolite level at 25 uM after 3 hrs by LC-MS/MS analysis; assay type: ADME, cell-based, Canis lupus familiaris, Hepatocyte
Method in brief: (§2)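 Mouse, rat, dog, monkey and human hepatocytes (trypan blue viability checked) at 1.0×10^6 cells/ml in Krebs-Henseleit buffer were incubated with 25 µM compound, in duplicate. Conditions were 37°C, 95/5 O2/CO2, orbital shaking, 3 h. 7-Ethoxycoumarin and 7-hydroxycoumarin (100 µM) served as positive controls, with a cell-free negative control. Reactions were quenched with ice-cold acetonitrile, then sonicated and centrifuged; supernatants were analysed by LC/MS/MS.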

Liver microsome [3] = assay: Detection of compound level in human liver microsomes treated with 100 uM of BMS-562086 after 1 hr by LC-MS/MS analysis
Liver microsome [4] = assay: Drug metabolism in dog liver microsomes assessed as DPH-124921 metabolite level at 100 uM after 1 hr in presence of NADPH; assay type: ADME, Canis lupus familiaris; method in brief: as §1
[5] = Retention time of the compound by HPLC method; assay type: physicochemical
[6] = Detection of compound level in cynomolgus monkey liver microsomes treated with 100 uM of BMS-562086 after 1 hr by LC-MS/MS analysis
Hepatocyte = assay: Detection of compound level in rat hepatocytes treated with 25 uM of BMS-562086 after 3 hrs by LC-MS/MS analysis; assay type: ADME, cell-based; method in brief: as §2
[7] = Detection of compound level in mouse liver microsomes treated with BMS-562086 by LC-MS/MS analysis
Liver microsome [8] = assay: Detection of compound level in rat liver microsomes treated with 100 uM of BMS-562086 after 1 hr by LC-MS/MS analysis
[9] = Drug metabolism in mouse liver microsomes assessed as BMS-572273 metabolite level at 100 uM after 1 hr in presence of NADPH; assay type: ADME
Method in brief: (§3)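 Liver microsomes (1 mg/ml protein) in 100 mM phosphate buffer with 100 µM test compound. Reaction started by adding NADPH (1 mM), then run at 37°C for 1 h in a shaking water bath, in duplicate. Controls lacked microsomal protein or NADPH; 7-ethoxycoumarin (100 µM) was the positive control. Metabolites identified by LC/MS/MS.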

Liver microsome [10] = assay: Drug metabolism in rat liver microsomes at 100 uM after 1 hr in presence of NADPH; assay type: ADME; method in brief: as §3
Liver microsome [11] = assay: Drug metabolism in rat liver microsomes assessed as DPH-123554 metabolite level at 100 uM after 1 hr in presence of NADPH; assay type: ADME; method in brief: as §3
[12] = Drug metabolism in beagle dog hepatocytes assessed as DPH-124921 metabolite level at 25 uM after 3 hrs by LC-MS/MS analysis; assay type: ADME, cell-based, Canis lupus familiaris, Hepatocyte; method in brief: as §2
[13] = Detection of compound level in cynomolgus monkey cryopreserved hepatocytes treated with 25 uM of BMS-562086 after 3 hrs by LC-MS/MS analysis; assay type: ADME, cell-based, Macaca fascicularis, Hepatocyte; method in brief: as §2
Liver microsome [14] = assay: Drug metabolism in human liver microsomes assessed as BMS-572273 metabolite level at 100 uM after 1 hr in presence of NADPH; assay type: ADME; method in brief: as §3
Liver microsome [15] = assay: Detection of compound level in beagle dog liver microsomes treated with 100 uM of BMS-562086 after 1 hr by LC-MS/MS analysis
[16] = Drug metabolism in bile duct-cannulated Sprague-Dawley rat urine assessed as BMS-572273 metabolite level at 30 mg/kg, po after 12 hrs by LC-MS/MS analysis; assay type: ADME, organism-based; parameters: dose 30 mg/kg, route oral; conditions: in vivo
Method in brief: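 Male bile-duct-cannulated Sprague-Dawley rats (n=3), fasted overnight, received 30 mg/kg by gavage in 0.5% methylcellulose. Urine and bile were collected 0-12 h and pooled by equal percentage weight across animals, then centrifuged. Supernatants were profiled by LC/MS/MS. Bile was also treated with β-glucuronidase in pH 4.8 acetate buffer, 37°C, 16 h.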

[17] = Cmax in chimpanzee at 1 mg/kg, po; assay type: ADME, organism-based, Pan troglodytes; parameters: dose 1 mg/kg, route oral; conditions: in vivo
Method in brief: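 Two fasted male chimpanzees (58, 72 kg) received 1 mg/kg orally as a suspension in 0.5% methylcellulose/orange drink with 1% Tween 80 (1:1). Blood was sampled 0-96 h post-dose. Plasma was assayed by validated LC/MS/MS (LLOQ 1.00 ng/ml). Noncompartmental analysis gave AUC(INF) by the mixed log-linear trapezoidal method, with Cmax observed directly; values are mean (min, max).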

[18] = molecular target: T1, Corticotropin-releasing factor-binding protein (Homo sapiens, UniProt P24387); assay: Binding affinity to CRF-binding protein (unknown origin)
T1 sequence (P24387 whole entry): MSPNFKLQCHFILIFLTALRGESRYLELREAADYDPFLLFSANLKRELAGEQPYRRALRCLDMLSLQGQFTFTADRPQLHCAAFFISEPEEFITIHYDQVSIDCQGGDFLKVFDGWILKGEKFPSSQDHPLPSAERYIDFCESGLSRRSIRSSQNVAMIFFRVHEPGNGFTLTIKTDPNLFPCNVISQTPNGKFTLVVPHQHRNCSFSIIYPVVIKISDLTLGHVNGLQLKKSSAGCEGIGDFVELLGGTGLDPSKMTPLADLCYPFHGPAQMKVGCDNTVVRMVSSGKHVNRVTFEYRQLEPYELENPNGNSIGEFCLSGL

Serum = assay: Metabolic stability in dog serum after 3 hrs by equilibrium dialysis; assay type: ADME, cell-free, Canis lupus familiaris
Method in brief: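 Stability assessed in the serum samples from the equilibrium-dialysis setup: compound at final 12.8, 25.6 and 38.5 µM, dialysed against 134 mM phosphate buffer, pH 7.4, at 37°C with rotation at 20 rpm. Samples monitored for degradants over the 3-h incubation.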

[19] = Drug metabolism in beagle dog hepatocytes assessed as decrease of compound level at 25 uM after 3 hrs by HPLC analysis; assay type: ADME, cell-based, Canis lupus familiaris, Hepatocyte; conditions: read-out: Drug metabolism; method in brief: as §2
[20] = Oral bioavailability in chimpanzee at 1 mg/kg; conditions: Pan troglodytes, in vivo
[21] = Drug metabolism in rat hepatocytes assessed as decrease of compound level at 25 uM after 3 hrs by HPLC analysis; assay type: ADME, cell-based, Hepatocyte; conditions: read-out: Drug metabolism
[22] = Protein binding in human serum after 3 hrs by equilibrium dialysis; assay type: ADME, cell-free; conditions: read-out: PB (converted)
Method in brief: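 Equilibrium dialysis of serum spiked to final 12.8, 25.6 and 38.5 µM against 134 mM phosphate buffer, pH 7.4, through a 10,000 Da cutoff membrane. Cells rotated at 20 rpm, 37°C, 3 h. Percent unbound taken as buffer concentration divided by serum concentration.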

[23] = Drug metabolism in human cryopreserved hepatocytes assessed as decrease of compound level at 25 uM after 3 hrs by HPLC analysis; assay type: ADME, cell-based, Hepatocyte; conditions: read-out: Drug metabolism

Drug metabolism (Liver microsome [1]) | Drug metabolism [2] | Drug metabolism (Liver microsome [3]) | Drug metabolism (Liver microsome [4]) | Retention_time [5] | Drug metabolism [6] | Drug metabolism (Hepatocyte) | Drug metabolism [7] | Drug metabolism (Liver microsome [8]) | Drug metabolism [9] | Drug metabolism (Liver microsome [10]) | Drug metabolism (Liver microsome [11]) | Drug metabolism [12] | Drug metabolism [13] | Drug metabolism (Liver microsome [14]) | Drug metabolism (Liver microsome [15]) | Compound | also measured
metabolite_detected | metabolite_detected | metabolite_detected | metabolite_detected | 28.5 min | metabolite_detected | metabolite_detected | metabolite_detected | metabolite_detected | metabolite_detected | metabolite_detected | metabolite_detected | metabolite_detected | metabolite_detected | metabolite_detected | metabolite_detected | COc1ccc(-c2c(C)nn3c(N)nc(C)nc23)c(C)n1 | –
metabolite_detected | metabolite_detected | metabolite_detected | metabolite_detected | 25.6 min | metabolite_detected | metabolite_detected | metabolite_detected | metabolite_detected | metabolite_detected | metabolite_detected | metabolite_detected | metabolite_detected | metabolite_detected | metabolite_detected | metabolite_detected | COc1ccc(-c2c(C)nn3c(O)nc(C)nc23)c(C)n1 | Drug metabolism [16]: metabolite_detected
metabolite_detected | metabolite_detected | metabolite_detected | metabolite_detected | 32.1 min | metabolite_detected | metabolite_detected | metabolite_detected | metabolite_detected | metabolite_detected | metabolite_detected | metabolite_detected | metabolite_detected | metabolite_detected | metabolite_detected | metabolite_detected | CC[C@@H](C)Nc1nc(C)nc2c(-c3ccc(O)nc3C)c(C)nn12 | –
metabolite_detected | metabolite_detected | metabolite_detected | metabolite_detected | 52.2 min | metabolite_detected | metabolite_detected | metabolite_detected | metabolite_detected | metabolite_detected | metabolite_detected | metabolite_detected | metabolite_detected | metabolite_detected | metabolite_detected | metabolite_detected | CC[C@@H](C)Nc1nc(C)nc2c(-c3ccc(OC)nc3C)c(C)nn12 [PEXACERFONT] | Cmax [17]: 1070 nM; IC50 [18]: > 1000 nM; Stability (Serum): Stable; metabolised at 3 h, 25 µM [19]: 61%; bioavailability [20]: 58.5%; metabolised at 3 h, 25 µM [21]: 68%; fraction unbound at 3 h [22]: 0.039; metabolised at 3 h, 25 µM [23]: 40%
